As a reminder, the IC50 is the concentration needed to halve the response being measured. Read a low IC50 as inhibition by little substance. As usually defined, the inhibition is the share of the control response that was lost under treatment.

The target in test [1] is Disintegrin and metalloproteinase domain-containing protein 17 (Homo sapiens, UniProt P78536). Put plainly: Inhibition of human TACE after 5 mins.
Test [2] deals with T1, Matrix metalloproteinase-9 (Homo sapiens, UniProt P14780). Put plainly: Inhibition of human MMP-9 using NFF-2 as substrate after 90 mins.
T1 sequence (P14780 whole entry): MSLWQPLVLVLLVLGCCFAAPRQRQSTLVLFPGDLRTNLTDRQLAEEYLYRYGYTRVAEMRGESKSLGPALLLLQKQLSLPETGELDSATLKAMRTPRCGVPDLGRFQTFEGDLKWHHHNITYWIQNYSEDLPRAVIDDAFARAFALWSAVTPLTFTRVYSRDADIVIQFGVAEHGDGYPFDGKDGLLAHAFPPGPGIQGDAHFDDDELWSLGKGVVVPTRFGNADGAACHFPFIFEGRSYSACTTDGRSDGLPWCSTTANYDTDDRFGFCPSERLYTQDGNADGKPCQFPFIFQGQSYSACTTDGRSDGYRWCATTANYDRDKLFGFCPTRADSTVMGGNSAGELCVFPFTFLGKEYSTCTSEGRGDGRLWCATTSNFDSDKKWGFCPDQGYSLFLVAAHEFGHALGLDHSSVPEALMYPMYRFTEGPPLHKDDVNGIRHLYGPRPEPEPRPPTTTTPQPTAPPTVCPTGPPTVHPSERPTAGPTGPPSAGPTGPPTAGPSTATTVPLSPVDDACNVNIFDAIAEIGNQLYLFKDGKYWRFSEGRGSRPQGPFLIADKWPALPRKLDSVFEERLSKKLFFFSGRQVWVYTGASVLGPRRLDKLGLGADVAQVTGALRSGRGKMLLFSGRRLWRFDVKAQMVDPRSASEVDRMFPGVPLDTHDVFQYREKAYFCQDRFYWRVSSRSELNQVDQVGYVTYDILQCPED
A further test addresses T2, Interstitial collagenase (Homo sapiens, UniProt P03956).
T2 sequence (P03956 whole entry): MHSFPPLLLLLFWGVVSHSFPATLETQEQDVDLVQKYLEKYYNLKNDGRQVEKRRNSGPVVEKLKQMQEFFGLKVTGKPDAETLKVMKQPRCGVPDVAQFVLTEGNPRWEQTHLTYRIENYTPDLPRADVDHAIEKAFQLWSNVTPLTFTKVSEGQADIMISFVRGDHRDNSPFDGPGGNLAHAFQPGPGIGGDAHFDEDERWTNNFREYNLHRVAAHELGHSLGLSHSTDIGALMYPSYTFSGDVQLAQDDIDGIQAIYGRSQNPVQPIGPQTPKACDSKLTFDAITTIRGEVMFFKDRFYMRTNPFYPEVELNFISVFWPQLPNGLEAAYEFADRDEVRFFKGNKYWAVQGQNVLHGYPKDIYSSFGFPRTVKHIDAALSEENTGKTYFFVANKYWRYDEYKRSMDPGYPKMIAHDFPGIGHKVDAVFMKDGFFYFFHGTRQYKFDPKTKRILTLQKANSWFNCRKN
Description: Inhibition of human MMP-1 using DNP-Pro-Cha-Gly-Cys(Me)-His-Ala-Lys(n-Me-Abz)-NH2 as substrate after 40 mins.

Test [3] concerns the target T3, A disintegrin and metalloproteinase with thrombospondin motifs 5 (Homo sapiens) (UniProt Q9UNA0).
T3 sequence (whole entry): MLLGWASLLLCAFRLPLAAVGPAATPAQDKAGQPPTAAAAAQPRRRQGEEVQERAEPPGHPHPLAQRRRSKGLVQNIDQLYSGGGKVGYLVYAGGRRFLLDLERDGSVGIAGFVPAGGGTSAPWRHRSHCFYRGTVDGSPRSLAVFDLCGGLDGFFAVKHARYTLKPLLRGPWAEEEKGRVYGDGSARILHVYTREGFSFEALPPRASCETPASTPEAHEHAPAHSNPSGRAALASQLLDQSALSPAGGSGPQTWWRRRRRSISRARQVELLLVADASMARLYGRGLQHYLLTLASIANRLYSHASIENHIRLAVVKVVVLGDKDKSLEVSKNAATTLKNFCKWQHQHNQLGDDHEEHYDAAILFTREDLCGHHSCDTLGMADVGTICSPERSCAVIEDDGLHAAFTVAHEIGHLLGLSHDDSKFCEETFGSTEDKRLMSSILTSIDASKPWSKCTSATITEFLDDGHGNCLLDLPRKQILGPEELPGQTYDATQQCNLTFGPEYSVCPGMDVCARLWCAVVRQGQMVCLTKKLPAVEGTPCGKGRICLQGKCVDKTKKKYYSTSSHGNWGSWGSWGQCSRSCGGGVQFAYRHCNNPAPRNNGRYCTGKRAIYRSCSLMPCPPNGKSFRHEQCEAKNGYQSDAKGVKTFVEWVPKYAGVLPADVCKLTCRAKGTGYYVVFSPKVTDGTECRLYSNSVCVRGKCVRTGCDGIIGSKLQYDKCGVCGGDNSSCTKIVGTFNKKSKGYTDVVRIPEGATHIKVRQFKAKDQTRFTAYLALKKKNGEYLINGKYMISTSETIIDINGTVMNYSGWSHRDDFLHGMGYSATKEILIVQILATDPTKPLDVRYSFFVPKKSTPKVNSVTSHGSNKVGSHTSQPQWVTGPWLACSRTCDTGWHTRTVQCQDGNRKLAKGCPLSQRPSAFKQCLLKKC
Put plainly: Inhibition of human recombinant ADAMTS-5 using bovine articular aggrecan as substrate incubated 20 mins prior to substrate addition measured after 48 hrs by spectrophotometry. An outline of the steps:
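ADAMTS-5 (3.4 µL of 600 nM stock) was pre-incubated 20 min at 37 °C with compound or 4% DMSO vehicle in Tris/NaCl/CaCl₂/Brij35, pH 7.5. Bovine articular aggrecan (50 µg/mL final) was added for 48 h at 37 °C, then stopped with EDTA. Samples were bound to PVDF and digested with chondroitinase ABC and keratanase. The ARGSVIL neoepitope was detected by BC-3 ELISA with TMB, read at 450 nm.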

A further test has as its target Collagenase 3 (Homo sapiens, UniProt P45452). Put plainly: Inhibition of human MMP-13 after 10 mins.
Test [4] deals with T1, Matrix metalloproteinase-9. Description: Inhibition of human MMP-9 using NFF-2 as substrate at 10 uM after 90 mins.
Test [5] concerns the target Macrophage metalloelastase (Homo sapiens, UniProt P39900). Description: Inhibition of human MMP-12 after 60 mins.
A further test deals with T4, Matrilysin (Homo sapiens, UniProt P09237).
T4 sequence (P09237 whole entry): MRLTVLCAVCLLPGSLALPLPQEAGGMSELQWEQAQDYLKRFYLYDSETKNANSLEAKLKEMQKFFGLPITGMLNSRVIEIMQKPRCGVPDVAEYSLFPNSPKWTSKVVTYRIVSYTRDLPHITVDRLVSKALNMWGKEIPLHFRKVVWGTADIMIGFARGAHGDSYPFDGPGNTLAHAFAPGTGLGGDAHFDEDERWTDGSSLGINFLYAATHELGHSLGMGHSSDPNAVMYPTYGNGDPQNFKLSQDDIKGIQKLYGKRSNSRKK
Description: Inhibition of human MMP-7 after 45 mins.

The target in test [6] is 72 kDa type IV collagenase (Homo sapiens, UniProt P08253). Description: Inhibition of human MMP-2 using NFF-2 as substrate at 10 uM after 90 mins.
Chain of 72 kDa type IV collagenase (P08253 110-660 limits assumed): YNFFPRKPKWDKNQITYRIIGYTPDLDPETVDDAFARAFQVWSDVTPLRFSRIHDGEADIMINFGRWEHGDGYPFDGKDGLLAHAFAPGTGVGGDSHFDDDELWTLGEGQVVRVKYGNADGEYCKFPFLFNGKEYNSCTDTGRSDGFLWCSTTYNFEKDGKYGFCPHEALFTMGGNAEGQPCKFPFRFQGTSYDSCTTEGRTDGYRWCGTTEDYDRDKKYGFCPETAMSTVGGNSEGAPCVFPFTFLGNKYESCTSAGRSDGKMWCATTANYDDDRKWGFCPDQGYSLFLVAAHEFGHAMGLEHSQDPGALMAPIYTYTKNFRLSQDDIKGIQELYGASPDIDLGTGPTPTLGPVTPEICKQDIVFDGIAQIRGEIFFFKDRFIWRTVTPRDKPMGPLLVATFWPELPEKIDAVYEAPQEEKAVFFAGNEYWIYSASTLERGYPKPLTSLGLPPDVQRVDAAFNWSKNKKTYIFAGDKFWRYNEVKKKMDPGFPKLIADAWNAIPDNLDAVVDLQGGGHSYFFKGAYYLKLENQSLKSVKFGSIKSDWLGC

Chain of Macrophage metalloelastase (P39900 whole entry): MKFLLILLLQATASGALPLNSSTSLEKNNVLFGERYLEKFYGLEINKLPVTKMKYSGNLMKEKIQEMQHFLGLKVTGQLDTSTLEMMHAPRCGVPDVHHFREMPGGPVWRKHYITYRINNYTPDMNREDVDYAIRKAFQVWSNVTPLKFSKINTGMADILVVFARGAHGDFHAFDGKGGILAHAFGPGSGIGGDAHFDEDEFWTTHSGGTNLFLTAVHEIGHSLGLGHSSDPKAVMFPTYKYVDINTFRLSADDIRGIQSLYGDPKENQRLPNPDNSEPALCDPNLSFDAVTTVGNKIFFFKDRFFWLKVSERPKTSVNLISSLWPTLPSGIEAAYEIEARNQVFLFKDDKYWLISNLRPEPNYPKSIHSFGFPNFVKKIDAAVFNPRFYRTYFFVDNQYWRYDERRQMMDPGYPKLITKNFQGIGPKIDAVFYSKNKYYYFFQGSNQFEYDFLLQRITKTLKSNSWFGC
Chain of Disintegrin and metalloproteinase domain-containing protein 17 (P78536 whole entry, the tested form may be a part): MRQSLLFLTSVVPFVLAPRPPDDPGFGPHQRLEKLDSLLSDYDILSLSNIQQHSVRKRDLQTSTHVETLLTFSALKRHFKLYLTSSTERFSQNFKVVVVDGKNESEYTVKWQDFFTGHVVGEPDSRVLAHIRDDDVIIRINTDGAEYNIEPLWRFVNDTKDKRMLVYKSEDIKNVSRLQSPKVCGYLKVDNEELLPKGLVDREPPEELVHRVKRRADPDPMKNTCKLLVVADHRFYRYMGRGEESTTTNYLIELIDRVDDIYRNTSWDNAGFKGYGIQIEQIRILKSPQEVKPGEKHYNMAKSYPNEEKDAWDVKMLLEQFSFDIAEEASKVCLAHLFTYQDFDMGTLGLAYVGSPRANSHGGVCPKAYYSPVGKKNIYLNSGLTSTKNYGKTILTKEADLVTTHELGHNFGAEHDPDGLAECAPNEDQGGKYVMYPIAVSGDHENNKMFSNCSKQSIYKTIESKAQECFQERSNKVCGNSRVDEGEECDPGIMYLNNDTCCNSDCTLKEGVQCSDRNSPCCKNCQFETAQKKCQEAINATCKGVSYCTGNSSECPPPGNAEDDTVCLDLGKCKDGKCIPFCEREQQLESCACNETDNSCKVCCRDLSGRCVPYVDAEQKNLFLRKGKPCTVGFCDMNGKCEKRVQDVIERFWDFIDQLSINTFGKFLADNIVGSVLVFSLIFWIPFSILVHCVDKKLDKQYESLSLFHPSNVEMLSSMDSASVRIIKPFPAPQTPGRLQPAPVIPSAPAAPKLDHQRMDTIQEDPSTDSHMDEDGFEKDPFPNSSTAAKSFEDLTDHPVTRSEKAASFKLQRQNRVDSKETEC

Regarding `O=C(COc1ccc(Cl)cc1)NNC(=S)NCCCCC1CCCCC1`, the IC50 is above 10 µM in [1]; above 10 µM in test [2]; above 10 µM at Interstitial collagenase; above 100 µM against Collagenase 3; above 100 µM in test [5]; above 100 µM on Matrilysin. Also, the figures for the inhibition entry in [3], in [4] and in test [6] were “Dose-dependent effect”, below 10% and below 10%, respectively.
